Test results: ChEMBL document CHEMBL4619773, “Chemoreactive-Inspired Discovery of Influenza A Virus Dual Inhibitor to Block Hemagglutinin-Mediated Adsorption and Membrane Fusion” (J Med Chem, 2020)
Calls of active or inactive are those of the source. The calls are words filed in the database; no cut-off is given here.

Assays:
Influenza A virus [1] = assay: Antiviral activity against Influenza A virus (A/Puerto Rico/8/1934(H1N1)) infected in MDCK cells assessed as inhibition of virus-induced cytopathic effect incubated for 48 hrs by crystal violet staining based assay; assay type: functional, organism-based
Summary of the method: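 MDCK cells were infected at MOI 0.1, the inoculum was removed, and compounds were added in triplicate. After 48 h the cells were fixed in 4% formaldehyde (20 min, RT) and stained with 0.1% crystal violet (30 min). Dye was solubilized in methanol and read at 570 nm.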

[2] = Selectivity index, ratio of CC50 for cytotoxicity in dog MDCK cells assessed as reduction in cell viability incubated for 48 hrs by crystal violet staining based assay to […] in dog MDCK cells assessed as reduction in cell viability incubated for 48 hrs by crystal violet staining based assay
[3] = Cytotoxicity in dog MDCK cells assessed as reduction in cell viability incubated for 48 hrs by crystal violet staining based assay; design: species or system Canis lupus familiaris
[4] = target: Hemagglutinin (Influenza A virus (A/Puerto Rico/8/1934(H1N1)), UniProt P03452); assay: Binding affinity to Influenza A virus (A/Puerto Rico/8/1934(H1N1)) Hemagglutinin at 1.5625 to 50 uM by SPR assay
Summary of the method: (§1)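 HA protein was immobilized on CM5 chips. Compound (50, […], 12.5, 6.25, 3.125, 1.5625 µM) was injected for 2 min, followed by a 10-min PBST wash and regeneration with 2 mM NaOH for 30 s. Runs were at 25 °C with 2 µl/s flow, using a blank HA-free reference channel. KD was obtained from kinetic fitting.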

[5] = system: Influenza A virus (A/Aichi/2/1968(H3N2)); assay: Binding affinity to Influenza A virus (A/Aichi/2/1968(H3N2)) Hemagglutinin at 1.5625 to 50 uM by SPR assay; summary of the method: as §1
Influenza A virus [6] = assay: Antiviral activity against Influenza A virus (A/Puerto Rico/8/1934(H1N1)) infected in Kunming mouse assessed as decrease in lung TNFalpha level at 10 mg/kg/day, po starting 4 hrs after viral challenge and continued for 4 days by ELISA; assay type: functional, organism-based
Summary of the method: (§2)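 Four-week-old female Kunming mice received PR8 intranasally (500 PFU/mouse in 40 µL PBS) and were then dosed once daily orally or intranasally. Lungs were collected on day 4, and TNF-α and IL-6 in lung tissue were measured by ELISA.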

Influenza A virus [7] = assay: Antiviral activity against Influenza A virus (A/Puerto Rico/8/1934(H1N1)) infected in Kunming mouse assessed as decrease in lung IL6 level at 10 mg/kg/day, po starting 4 hrs after viral challenge and continued for 4 days by ELISA; assay type: functional, organism-based; summary of the method: as §2
Influenza A virus [8] = assay: Antiviral activity against Influenza A virus (A/Puerto Rico/8/1934(H1N1)) infected in Kunming mouse assessed as mouse survival at 10 mg/kg/day, po starting 4 hrs after viral challenge and continued for 7 days by plaque assay; assay type: functional
Summary of the method: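 Groups of 10 female Kunming mice were infected intranasally with PR8 (1000 PFU/mouse) on day 0 and dosed once daily for seven days. Weight and clinical signs were recorded daily. Mice losing more than 25% of pre-infection weight were scored dead and euthanized; survivors were killed on day 14.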

Chain of Hemagglutinin (Influenza A virus (A/Puerto Rico/8/1934(H1N1)), UniProt P03452) (P03452 whole entry): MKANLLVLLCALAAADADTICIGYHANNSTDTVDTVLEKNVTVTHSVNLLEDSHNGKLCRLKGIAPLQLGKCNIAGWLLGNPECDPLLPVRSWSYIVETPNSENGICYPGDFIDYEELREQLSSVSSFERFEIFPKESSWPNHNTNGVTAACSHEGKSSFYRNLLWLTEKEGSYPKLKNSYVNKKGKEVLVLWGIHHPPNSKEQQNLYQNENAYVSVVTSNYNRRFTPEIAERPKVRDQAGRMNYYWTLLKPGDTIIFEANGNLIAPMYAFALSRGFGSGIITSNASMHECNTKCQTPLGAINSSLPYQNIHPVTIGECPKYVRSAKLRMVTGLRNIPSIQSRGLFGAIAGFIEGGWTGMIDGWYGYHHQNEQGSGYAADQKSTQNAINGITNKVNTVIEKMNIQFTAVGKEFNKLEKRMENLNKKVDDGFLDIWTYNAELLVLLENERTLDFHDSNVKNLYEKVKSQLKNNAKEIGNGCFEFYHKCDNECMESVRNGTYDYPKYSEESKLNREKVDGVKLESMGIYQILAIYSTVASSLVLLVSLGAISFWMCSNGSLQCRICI

**Q.** For `CC(=O)c1cc(C)c(O)c(Cc2[nH]c3cccc(Br)c3c2Cc2c(O)c(C)cc(C(C)=O)c2O)c1O`, which IC50 (Influenza A virus [1]) is on record?
**A.** > 100 µM

**Q.** For `CC(=O)c1cc(C)c(O)c(Cc2[nH]c3ccc(C)cc3c2Cc2c(O)c(C)cc(C(C)=O)c2O)c1O`, which IC50 (Influenza A virus [1]) is on record?
**A.** 39.8 µM

**Q.** And the “Ratio CC50/IC50” value [2]?
**A.** 17.1

**Q.** What about the CC50 at 48 h [3] of the same compound?
**A.** 681 µM

**Q.** What does the source list for `CCOC(=O)c1c(CSc2ccccc2)n(C)c2cc(Br)c(O)c(CN(C)C)c12` [UMIFENOVIR]?
**A.** Kd ([4]; read-out: Kd): 11.1 µM; IC50 (Influenza A virus [1]): 32.5 µM; Ratio CC50/IC50 [2]: 10.4; Activity [5]: Active

**Q.** Which Activity (Influenza A virus [6]) does the source give for `CCOC(=O)C1=C[C@@H](OC(CC)CC)[C@H](NC(C)=O)[C@@H](N)C1` [OSELTAMIVIR] here?
**A.** Active

**Q.** What about the Activity (Influenza A virus [7]) of the same compound?
**A.** Active

**Q.** And the survival at 10 mg/kg/day (Influenza A virus [8])?
**A.** 100%

**Q.** With `CC(=O)c1cc(C)c(O)c(Cc2cn(Cc3c(O)c(C)cc(C(C)=O)c3O)c3cccc(Br)c23)c1O` as the compound, how does the IC50 (Influenza A virus [1]) read?
**A.** > 100 µM

**Q.** For `CC(=O)c1cc(C)c(O)c(Cc2c[nH]c3ccccc23)c1O`, which Kd [4] is on record?
**A.** Not Active

**Q.** Which IC50 (Influenza A virus [1]) does the source give for `NC(=O)c1ncn([C@@H]2O[C@H](CO)[C@@H](O)[C@H]2O)n1` [RIBAVIRIN] here?
**A.** 98.3 µM

**Q.** And the “Ratio CC50/IC50” value [2]?
**A.** 20.8

**Q.** What does the source list for `CC(=O)NC1[C@H]([C@H](O)[C@H](O)CO)O[C@@](O[C@H]2[C@@H](O)[C@@H](CO)O[C@@H](O[C@@H]([C@H](O)[C@@H](O)C=O)[C@H](O)CO)[C@@H]2O)(C(=O)O)C[C@@H]1O` (stereo not given in full)?
**A.** Kd ([4]; read-out: Kd): 4.5 µM; Activity [5]: Active

**Q.** With `CC(=O)c1cc(C)c(O)c(Cc2c(Cc3c(O)c(C)cc(C(C)=O)c3O)n(Cc3c(O)c(C)cc(C(C)=O)c3O)c3ccccc23)c1O` as the compound, how does the IC50 (Influenza A virus [1]) read?
**A.** > 100 µM

**Q.** Which IC50 (Influenza A virus [1]) does the source give for `CC(=O)c1cc(C)c(O)c(Cc2c(Cc3c(O)c(C)cc(C(C)=O)c3O)n(Cc3c(O)c(C)cc(C(C)=O)c3O)c3cccc(Br)c23)c1O` here?
**A.** > 100 µM

**Q.** Which IC50 (Influenza A virus [1]) does the source give for `CC(=O)c1cc(C)c(O)c(CNc2cc(C(F)(F)F)cc(C(F)(F)F)c2)c1O` here?
**A.** > 100 µM
